# Results from ChEMBL document CHEMBL4364242, “Novel cationic bis(acylhydrazones) as modulators of Epstein-Barr virus immune evasion acting through disruption of interaction between nucleolin and G-quadruplexes of EBNA1 mRNA” (Eur J Med Chem, 2019).
# The source made the active and inactive calls. The calls are words filed in the database; no cut-off is given here.
# How the values were obtained:
# human gammaherpesvirus 4 [1] = assay: Binding affinity to EB virus F-g4-EBNA1 mRNA assessed as increase in melting temperature at 1 uM by fluorescence method
# Homo sapiens = species on record: Homo sapiens; assay: Binding affinity to […] assessed as increase in melting temperature at 1 uM by fluorescence method
# Summary of the method: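 F-25TAG-T telomeric DNA (5'-FAM/3'-TAMRA) melted with 1 μM ligand in K-100 buffer (10 mM LiAsO2Me2, 100 mM KCl, pH 7.3). Heating 25–95 °C at 0.5 °C/min. ΔTm derived from first-derivative Tm maxima relative to the no-ligand run.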
# [2] = Binding affinity to […] (unknown origin) assessed as increase in melting temperature at 1 uM by fluorescence method
# Summary of the method: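 Labeled F-myc22-T DNA (5'-FAM/3'-TAMRA) melted with 1 μM ligand in K-1 buffer (10 mM LiAsO2Me2, 1 mM KCl, 99 mM LiCl, pH 7.3). Ramp 0.5 °C/min from 25 to 95 °C. Tm taken from first-derivative maxima and ΔTm calculated versus ligand-free control.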
# [3] = Displacement of TO from EB virus g4-EBNA1 mRNA measured after 5 mins by FID assay; design: species or system human gammaherpesvirus 4
# Summary of the method: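 g4-EBNA1 RNA annealed 95 °C 5 min in K100 buffer (10 mM KAsO2Me2, 100 mM KCl, 1 mM EDTA, 1% DMSO), then mixed with TO; final 0.25 μM RNA and 0.5 μM TO, ligand 0–2.5 μM. Fluorescence read after 5 min shaking (485/520 nm), in duplicate. Displacement = 100×(1−F/F0); DC50 interpolated from the curve.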
# human gammaherpesvirus 4 [4] = assay: Binding affinity to EBNA1 G4-quadruplex in human H1299 cells assessed as EB virus EBNA1 expression at 10 uM incubated for 40 hrs by western blot analysis; format: cell-based
# Summary of the method: (§1)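 H1299 cells in RPMI-1640 with 10% FBS at 37 °C, 5% CO2, transiently transfected with EBNA1 or EBNA1ΔGAr constructs, then treated with 10 μM compound (DMSO vehicle) for 40 h. Lysates taken 48 h post-transfection and western blotted with anti-EBNA1 (OT1X). Levels normalized to GAPDH; at least three repeats.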
# human gammaherpesvirus 4 [5] = assay: Binding affinity to EBNA1 G4-quadruplex in human H1299 cells assessed as EB virus EBNA1 deleted GAr expression at 10 uM incubated for 40 hrs by western blot analysis; format: cell-based; summary of the method: as §1
# NCI-H1299 [6] = assay: Effect on OVA expression in human H1299 cells at 10 uM incubated for 40 hrs by western blot analysis; format: functional; design: unit not given here
# Summary of the method: (§2)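 OVA or 235GAr-OVA constructs transiently transfected into H1299 cells, followed by 40 h exposure to 10 μM compound or DMSO. Whole-cell lysates immunoblotted with rabbit anti-OVA; signal normalized to GAPDH. Experiments repeated at least three times.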
# NCI-H1299 [7] = assay: Effect on 235Gar-OVA expression in human H1299 cells at 10 uM incubated for 40 hrs by western blot analysis; format: functional; design: unit not given here; summary of the method: as §2
# [8] = Inhibition of recombinant NCL (unknown origin)/EB virusG4-EBNA1 mRNA interaction at 10 uM by RNA pull-down assay
# Summary of the method: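 Biotin-TEG RNA (g4-EBNA1 or non-G4 GM) folded in 10 mM Tris pH 7.5, 100 mM KCl, 0.1 mM EDTA (95 °C 5 min, cooled 2 °C/min), then bound to blocked streptavidin beads. 200 ng recombinant NCL added for 90 min at room temperature with 10 μM compound or DMSO. Beads washed up to 800 mM KCl; eluates western-blotted for NCL.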
# NCI-H1299 [9] = assay: Cytotoxicity against OVA-over expressing human H1299 cells at 10 uM incubated for 40 hrs; format: cell-based; details: nci-h1299, 40 h
# NCI-H1299 [10] = assay: Cytotoxicity against 235Gar-OVA-over expressing human H1299 cells at 10 uM incubated for 40 hrs; format: cell-based; details: nci-h1299, 40 h
ΔTm (human gammaherpesvirus 4 [1]) [°C],ΔTm (Homo sapiens) [°C],ΔTm [2] [°C],IC50 [3] [nM],fold change (FC) [8],Activity (human gammaherpesvirus 4 [1]),Structure (SMILES),Activity (human gammaherpesvirus 4 [4]),Activity (human gammaherpesvirus 4 [5]),Activity (NCI-H1299 [6]),Activity (NCI-H1299 [7]),Activity (NCI-H1299 [9]),Activity (NCI-H1299 [10])
20 to 30,15 to 30,15 to 30,590,,,CC[n+]1cccc2cc(/C=N/NC(=O)c3ccc4ccc5ccc(C(=O)N/N=C/c6ccc7c(ccc[n+]7CC)c6)nc5c4n3)ccc21.[I-].[I-],inactive,inactive,96,80,,
30,> 35,> 35,310,2,,C[n+]1cc(NC(=O)c2ccc3ccc4ccc(C(=O)Nc5cc6ccccc6[n+](C)c5)nc4c3n2)cc2ccccc21,,,,,,
,15 to 30,15 to 30,390,,Active,O=C(N/N=C/c1cc[n+](Cc2ccccc2)c2ccccc12)c1cccc(C(=O)N/N=C/c2cc[n+](Cc3ccccc3)c3ccccc23)n1.[Br-].[Br-],Active,Active,149,134,,
,15 to 30,15 to 30,1090,,Active,O=C(N/N=C/c1ccc2c(ccc[n+]2Cc2ccccc2)c1)c1ccc2ccc(C(=O)N/N=C/c3ccc4c(ccc[n+]4Cc4ccccc4)c3)nc2n1.[Br-].[Br-],inactive,inactive,108,104,,
,15 to 30,15 to 30,720,,Active,O=C(N/N=C/c1ccc2c(ccc[n+]2Cc2ccccc2)c1)c1cccc(C(=O)N/N=C/c2ccc3c(ccc[n+]3Cc3ccccc3)c2)n1.[Br-].[Br-],Active,Active,70,58,Toxic,Toxic
10 to 20,15 to 30,15 to 30,320,,,C[n+]1ccc(/C=N/NC(=O)c2ccc3ccc4ccc(C(=O)N/N=C/c5cc[n+](C)cc5)nc4c3n2)cc1.[I-].[I-],Active,Active,76,78,,
,,,1240,,,O=C(N/N=C/c1cc[n+](Cc2ccccc2)c2ccccc12)c1cc(C(=O)N/N=C/c2cc[n+](Cc3ccccc3)c3ccccc23)ncn1.[Br-].[Br-],inactive,inactive,106,108,,
,15 to 30,15 to 30,710,,Active,O=C(N/N=C/c1cc[n+](Cc2ccccc2)c2ccccc12)c1ccc2ccc(C(=O)N/N=C/c3cc[n+](Cc4ccccc4)c4ccccc34)nc2n1.[Br-].[Br-],inactive,inactive,93,106,,
< 10,,,930,,,C[n+]1ccc(/C=N/NC(=O)c2ccc3ccc(C(=O)N/N=C/c4cc[n+](C)cc4)nc3n2)cc1.[I-].[I-],inactive,inactive,99,112,,
,,,> 2500,,,CC[n+]1cccc2cc(/C=N/NC(=O)c3cc(C(=O)N/N=C/c4ccc5c(ccc[n+]5CC)c4)ncn3)ccc21.[I-].[I-],Active,Active,47,48,Toxic,Toxic
,15 to 30,15 to 30,610,,Active,C[n+]1ccc(/C=N/NC(=O)c2ccc3ccc(C(=O)N/N=C/c4cc[n+](C)c5ccccc45)nc3n2)c2ccccc21.[I-].[I-],inactive,inactive,100,95,,
,15 to 30,15 to 30,740,,Active,CC[n+]1cccc2cc(/C=N/NC(=O)c3cccc(C(=O)N/N=C/c4ccc5c(ccc[n+]5CC)c4)n3)ccc21.[I-].[I-],inactive,inactive,98,86,,
20 to 30,15 to 30,15 to 30,340,,,O=C(N/N=C/c1cc[n+](Cc2ccccc2)c2ccccc12)c1ccc2ccc3ccc(C(=O)N/N=C/c4cc[n+](Cc5ccccc5)c5ccccc45)nc3c2n1.[Br-].[Br-],inactive,inactive,114,96,,
< 10,,,2320,,,C[n+]1ccc(/C=N/NC(=O)c2cccc(C(=O)N/N=C/c3cc[n+](C)cc3)n2)cc1.[I-].[I-],inactive,inactive,93,106,,
,,,> 2500,,,O=C(N/N=C/c1ccc2c(ccc[n+]2Cc2ccccc2)c1)c1cc(C(=O)N/N=C/c2ccc3c(ccc[n+]3Cc3ccccc3)c2)ncn1.[Br-].[Br-],Active,Active,137,139,,
,,,,,,C[n+]1ccc(C=NNC(=O)c2ccc3ccc4ccc(C(=O)NN=Cc5cc[n+](C)cc5)nc4c3n2)cc1.[I-].[I-],,,,,Toxic,Toxic
,15 to 30,15 to 30,800,,Active,CC[n+]1cccc2cc(/C=N/NC(=O)c3ccc4ccc(C(=O)N/N=C/c5ccc6c(ccc[n+]6CC)c5)nc4n3)ccc21.[I-].[I-],inactive,inactive,111,82,,
,,,740,,,C[n+]1ccc(/C=N/NC(=O)c2cc(C(=O)N/N=C/c3cc[n+](C)c4ccccc34)ncn2)c2ccccc21.[I-].[I-],inactive,inactive,103,89,,
20 to 30,15 to 30,15 to 30,650,,,O=C(N/N=C/c1ccc2c(ccc[n+]2Cc2ccccc2)c1)c1ccc2ccc3ccc(C(=O)N/N=C/c4ccc5c(ccc[n+]5Cc5ccccc5)c4)nc3c2n1.[Br-].[Br-],inactive,inactive,94,111,,
,,,> 2500,,,C[n+]1ccc(/C=N/NC(=O)c2cc(C(=O)N/N=C/c3cc[n+](C)cc3)ncn2)cc1.[I-].[I-],inactive,inactive,92,80,,
